Measured values published in ChEMBL document CHEMBL5058577, “EUbOPEN Chemogenomics Library 2 (Multiplex)” (2022).

System: Fibroblast
Assay: Multiplex assay against human fibroblast
Format: toxicity, cell-based
Summary of the method: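 Live cells were stained at seeding with Hoechst33342, BioTracker Green Microtubule Cytoskeleton Dye, MitoTracker Red and Annexin V Alexa Fluor 680, then imaged on a CQ1 microscope at 37°C and 5% CO2 after compound addition. CellPathfinder machine-learning gating split cells into Hoechst high-intensity objects or normal cells. Normal cells were split into healthy, pyknosed or fragmented nuclei, and pyknosed cells into mitotic or apoptotic. Tubulin, mitochondrial-mass and membrane-permeability phenotypes are per cents of healthy-nucleus cells.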

[1] = 12 h, 1 µM, compound concentration 1 uM, replicate 1
[2] = 12 h, 1 µM, compound concentration 1 uM, replicate 2
[3] = 12 h, 10 µM, compound concentration 10 uM, replicate 1
[4] = 12 h, 10 µM, compound concentration 10 uM, replicate 2
[5] = 24 h, 1 µM, compound concentration 1 uM, replicate 1
[6] = 24 h, 1 µM, compound concentration 1 uM, replicate 2
[7] = 24 h, 10 µM, compound concentration 10 uM, replicate 1
[8] = 24 h, 10 µM, compound concentration 10 uM, replicate 2
[9] = 48 h, 1 µM, compound concentration 1 uM, replicate 1
[10] = 48 h, 1 µM, compound concentration 1 uM, replicate 2
[11] = 48 h, 10 µM, compound concentration 10 uM, replicate 1
[12] = 48 h, 10 µM, compound concentration 10 uM, replicate 2

N[C@@]1(C(=O)O)CO[C@H]2[C@H](C(=O)O)[C@H]21 [LY-379268]
Population Apoptotic (%) [1]: 22%
Population Fragmented Nuclei (%) [1]: 17%
Population Healthy Nuclei (%) [1]: 70%
Population Hoechst High Intensity Objects (%) [1]: 1%
Population Membrane Permeable-Phenotype (%) [1]: 0%
Population Mitochondria Different-Phenotype (%) [1]: 2%
Population Mitotic Cells (%) [1]: 77%
Population Normal (%) [1]: 98%
Population Pyknosed Nuclei (%) [1]: 11%
Population Tubulin-Different-Phenotype (%) [1]: 25%
Total Cell Count [1]: 156
Population Apoptotic (%) [2]: 44%
Population Fragmented Nuclei (%) [2]: 33%
Population Healthy Nuclei (%) [2]: 43%
Population Hoechst High Intensity Objects (%) [2]: 10%
Population Membrane Permeable-Phenotype (%) [2]: 5%
Population Mitochondria Different-Phenotype (%) [2]: 1%
Population Mitotic Cells (%) [2]: 55%
Population Normal (%) [2]: 89%
Population Pyknosed Nuclei (%) [2]: 22%
Population Tubulin-Different-Phenotype (%) [2]: 45%
Total Cell Count [2]: 145
Population Apoptotic (%) [3]: 29%
Population Fragmented Nuclei (%) [3]: 15%
Population Healthy Nuclei (%) [3]: 69%
Population Hoechst High Intensity Objects (%) [3]: 3%
Population Membrane Permeable-Phenotype (%) [3]: 0%
Population Mitochondria Different-Phenotype (%) [3]: 3%
Population Mitotic Cells (%) [3]: 70%
Population Normal (%) [3]: 96%
Population Pyknosed Nuclei (%) [3]: 14%
Population Tubulin-Different-Phenotype (%) [3]: 19%
Total Cell Count [3]: 187
Population Apoptotic (%) [4]: 21%
Population Healthy Nuclei (%) [4]: 51%
Population Membrane Permeable-Phenotype (%) [4]: 4%
Population Mitochondria Different-Phenotype (%) [4]: 1%
Population Mitotic Cells (%) [4]: 78%
Population Pyknosed Nuclei (%) [4]: 33%
Population Tubulin-Different-Phenotype (%) [4]: 47%
Total Cell Count [4]: 128
Population Apoptotic (%) [5]: 36%
Population Fragmented Nuclei (%) [5]: 16%
Population Healthy Nuclei (%) [5]: 70%
Population Hoechst High Intensity Objects (%) [5]: 0%
Population Membrane Permeable-Phenotype (%) [5]: 0%
Population Mitochondria Different-Phenotype (%) [5]: 5%
Population Mitotic Cells (%) [5]: 63%
Population Normal (%) [5]: 99%
Population Pyknosed Nuclei (%) [5]: 12%
Population Tubulin-Different-Phenotype (%) [5]: 23%
Total Cell Count [5]: 152
Population Apoptotic (%) [6]: 47%
Population Fragmented Nuclei (%) [6]: 40%
Population Healthy Nuclei (%) [6]: 41%
Population Hoechst High Intensity Objects (%) [6]: 10%
Population Membrane Permeable-Phenotype (%) [6]: 4%
Population Mitochondria Different-Phenotype (%) [6]: 10%
Population Mitotic Cells (%) [6]: 52%
Population Normal (%) [6]: 89%
Population Pyknosed Nuclei (%) [6]: 18%
Population Tubulin-Different-Phenotype (%) [6]: 60%
Total Cell Count [6]: 125
Population Apoptotic (%) [7]: 66%
Population Fragmented Nuclei (%) [7]: 14%
Population Healthy Nuclei (%) [7]: 75%
Population Hoechst High Intensity Objects (%) [7]: 5%
Population Membrane Permeable-Phenotype (%) [7]: 0%
Population Mitochondria Different-Phenotype (%) [7]: 3%
Population Mitotic Cells (%) [7]: 33%
Population Normal (%) [7]: 94%
Population Pyknosed Nuclei (%) [7]: 10%
Population Tubulin-Different-Phenotype (%) [7]: 19%
Total Cell Count [7]: 189
Population Apoptotic (%) [8]: 22%
Population Fragmented Nuclei (%) [8]: 17%
Population Healthy Nuclei (%) [8]: 53%
Population Hoechst High Intensity Objects (%) [8]: 6%
Population Membrane Permeable-Phenotype (%) [8]: 2%
Population Mitochondria Different-Phenotype (%) [8]: 0%
Population Mitotic Cells (%) [8]: 77%
Population Normal (%) [8]: 93%
Population Pyknosed Nuclei (%) [8]: 28%
Population Tubulin-Different-Phenotype (%) [8]: 44%
Total Cell Count [8]: 133
Population Apoptotic (%) [9]: 76%
Population Fragmented Nuclei (%) [9]: 22%
Population Healthy Nuclei (%) [9]: 68%
Population Hoechst High Intensity Objects (%) [9]: 3%
Population Membrane Permeable-Phenotype (%) [9]: 0%
Population Mitochondria Different-Phenotype (%) [9]: 5%
Population Mitotic Cells (%) [9]: 23%
Population Normal (%) [9]: 96%
Population Pyknosed Nuclei (%) [9]: 8%
Population Tubulin-Different-Phenotype (%) [9]: 26%
Total Cell Count [9]: 156
Population Apoptotic (%) [10]: 50%
Population Fragmented Nuclei (%) [10]: 33%
Population Healthy Nuclei (%) [10]: 55%
Population Hoechst High Intensity Objects (%) [10]: 11%
Population Membrane Permeable-Phenotype (%) [10]: 4%
Population Mitochondria Different-Phenotype (%) [10]: 7%
Population Mitotic Cells (%) [10]: 50%
Population Normal (%) [10]: 88%
Population Pyknosed Nuclei (%) [10]: 11%
Population Tubulin-Different-Phenotype (%) [10]: 59%
Total Cell Count [10]: 136
Population Apoptotic (%) [11]: 62%
Population Fragmented Nuclei (%) [11]: 14%
Population Healthy Nuclei (%) [11]: 72%
Population Hoechst High Intensity Objects (%) [11]: 1%
Population Membrane Permeable-Phenotype (%) [11]: 0%
Population Mitochondria Different-Phenotype (%) [11]: 0%
Population Mitotic Cells (%) [11]: 37%
Population Normal (%) [11]: 98%
Population Pyknosed Nuclei (%) [11]: 13%
Population Tubulin-Different-Phenotype (%) [11]: 19%
Total Cell Count [11]: 179
Population Apoptotic (%) [12]: 42%
Population Fragmented Nuclei (%) [12]: 27%
Population Healthy Nuclei (%) [12]: 56%
Population Hoechst High Intensity Objects (%) [12]: 7%
Population Membrane Permeable-Phenotype (%) [12]: 10%
Population Mitochondria Different-Phenotype (%) [12]: 5%
Population Mitotic Cells (%) [12]: 57%
Population Normal (%) [12]: 92%
Population Pyknosed Nuclei (%) [12]: 16%
Population Tubulin-Different-Phenotype (%) [12]: 47%
Total Cell Count [12]: 140
